Assay outcomes: PubChem, several laboratories
Hits are enriched below; roughly 2% of the tested compounds scored in any of these assays.
C8 TRAIL sens = viability loss with TRAIL in NB7+C8 cells, primary screen, TRAIL sensitizer project, cell-based, ATPlite luminescence; inhibition (viability loss, TRAIL sensitization), % at 10 µM; 1% of 360,000 active; AID 624354, 2012;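 active = compounds causing at least 50% loss of cell viability in the single-dose screen, relative to plate controls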
FLuc inh counter = firefly luciferase enzyme inhibitors, primary screen, artefact control for luciferase-based inhibitor screens, biochemical, luminescence, ATPLite. Luciferin 4-monooxygenase (Photinus pyralis), P08659. 10 min. inhibition, % at 10 µM. 1.5% of 200,000 active;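 active = inhibition above about 50% when tested at 10 µM, limit read from the data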
Target sequence (P08659 whole entry, looked up): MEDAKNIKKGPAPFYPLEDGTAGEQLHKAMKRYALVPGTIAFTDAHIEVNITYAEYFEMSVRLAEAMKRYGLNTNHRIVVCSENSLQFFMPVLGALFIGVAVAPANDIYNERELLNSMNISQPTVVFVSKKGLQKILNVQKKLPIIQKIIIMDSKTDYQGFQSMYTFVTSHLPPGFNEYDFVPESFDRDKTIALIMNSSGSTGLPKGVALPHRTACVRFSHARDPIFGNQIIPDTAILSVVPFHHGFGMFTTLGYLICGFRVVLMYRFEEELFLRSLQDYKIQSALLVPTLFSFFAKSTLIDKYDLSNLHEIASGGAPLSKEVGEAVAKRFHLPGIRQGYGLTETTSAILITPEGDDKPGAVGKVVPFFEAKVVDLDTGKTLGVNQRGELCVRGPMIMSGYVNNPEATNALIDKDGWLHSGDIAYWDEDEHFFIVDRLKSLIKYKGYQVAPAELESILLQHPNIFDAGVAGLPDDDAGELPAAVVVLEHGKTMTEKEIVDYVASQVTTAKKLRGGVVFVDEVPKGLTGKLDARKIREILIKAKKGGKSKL
PPC-1+TRAIL kill = compounds killing PPC-1 cancer cells with TRAIL present, primary screen, TRAIL potentiator project, ATPLite luminescence, uHTS; PPC-1 cells + TRAIL, ATPLite viability luminescence; cell killing (% activity), % at 4 µM or 5 µM; 0.41% of 220,000 active; AID 1443, 2008;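 active = cell killing above 50% in the first pass at 4 µM, then a duplicate retest at 5 µM averaging 50% or more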;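 note: plate controls were cells with TRAIL plus DMSO for no effect and medium-only wells lacking cells for full effect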
FLuc act counter = FLuc activators, initial screening, artefact control for FLuc-dependent activation tests, biochemical, ATPlite luminescence; AID 1027, 2008; ATPlite luciferase biochemical, 10 min; 0 = ATP-free wells, 1 = DMSO control; 200,000 tested, under 10 active; Luciferin 4-monooxygenase (Photinus pyralis), P08659; activation factor at 10 µM;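 active = luciferase activation factor, scaled between plate controls, of at least 2 with compound at 10 µM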
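Material: Luciferase/luciferin reagent mix; Doses: test compounds dosed from 2 mM stocks in 100% DMSO; Schedule: 10 min incubation after luciferase reagent addition, room temperature; Measured by: luminescence from luciferase reaction; Read-out: luminescence gain marking luciferase activators.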
HSP90 inh = HSP90 inhibitors, primary screen, cell lysate, luminescence; Heat shock protein HSP 90 (rabbit reticulocyte lysate; luciferase refolding); inhibition, % at 5.6 µM; Rabbit reticulocyte lysate, luciferase refolding luminescence, 3 h; 0.91% of 290,000 active; AID 1789, 2009;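 active = inhibition above the screen-wide mean plus 3 SD, computed separately per campaign, cut at about 16% in these data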;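 note: 0% = DMSO wells and 100% = 60 µM geldanamycin wells; inhibitors lower the luminescence because luciferase stays unfolded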
HSP90 inh confirm = HSP90 inhibitors, confirmation, cell lysate, luminescence | shares compounds with HSP90 inh | rabbit reticulocyte lysate, luciferase refolding luminescence, 3 h | inhibition, % at 5.9 µM | 64% of 2,300 active | AID 1846, 2009; in the data active = inhibition above about 18%;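 note: 0% = vehicle wells and 100% = reference inhibitor wells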
FLuc counter = firefly luciferase inhibitors, HSP90 counter-screen, confirmation, artefact control for HSP90 inhibitor project, biochemical, luminescence, triplicate. inhibition, % at 5.9 µM. 48% of 2,300 active. shares compounds with HSP90 inh. purified native firefly luciferase;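 active = inhibition above the mean inhibition of all tested sample wells plus 3 SD, cut at about 10% in these data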;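 note: 0% = DMSO with luciferase and 100% = wells lacking luciferase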
The depositor's hits bear a star; nt = not tested or not shown.

SMILES	C8 TRAIL sens	FLuc inh counter	PPC-1+TRAIL kill	FLuc act counter	HSP90 inh	HSP90 inh confirm	FLuc counter
CC1CCC(NC(=O)c2ccc3c(c2)OCO3)CC1 (stereo unspecified)	34	nt	nt	nt	24*	46*	27*
COc1cccc(CNC(=O)C(NS(=O)(=O)c2ccc3c(c2)CCN3C(C)=O)C(C)C)c1 (stereo unspecified)	0	nt	nt	nt	-2	nt	nt
CC(=O)Nc1cccc(-c2cc(-c3c(Cl)cccc3Cl)no2)c1	6	nt	0	nt	19*	-9	-12
CCCCN1C(C)=CC(=C2C(=O)c3ccccc3C2=O)C=C1C	66*	77*	31	0.2	17*	43*	31*
CC(=O)N(c1cc(C)ccc1C)c1ccccc1[N+](=O)[O-]	-10	nt	nt	nt	nt	nt	nt
COc1cc(C=C2C(=O)c3ccccc3C2=O)cc(OC)c1OC	-7	-4	13	1	21*	-6	-8
CC(C)(C)n1nnnc1C(c1ccccc1F)N1CCN(C2CCCC2)CC1 (stereo unspecified)	-5	-2	-2	1	23*	-1	-3
CN(C(=O)CSc1nc(-c2ccccc2)cn1N)C(c1ccccc1)c1ccccc1	5	-6	-3	1.1	18*	-1	-6
CC(=O)Nc1cccc(-c2ccnc3c2CC(C(=O)NCc2ccc(N(C)C)cc2)O3)c1 (stereo unspecified)	14	nt	nt	nt	nt	nt	nt
Cc1nc2c(-c3ccc(F)cc3)c(C)nn2c(C)c1CCC(=O)NCCN1CCOCC1	-11	-7	13	1.1	40*	4	0
COc1cc2c(cc1OC)CN(C(=O)CSc1ccccc1C)CC2	-15	nt	nt	nt	nt	nt	nt
C=CCc1cccc(C=Nc2cc(Br)ccc2O)c1O	7	-2	17	1	44*	80*	-8
COc1ccccc1NC(=O)CSc1nc2ccccc2cc1Cc1ccccc1	5	-10	-9	1.1	31*	24*	-12
CCOc1ccc(N2CC(C(=O)Nc3nnc(Cc4ccc(OC)cc4)s3)CC2=O)cc1 (stereo unspecified)	0	nt	nt	nt	11	nt	nt
CC(C)(C)c1ccc(OCc2ccc(C(=O)Nc3cccnc3)o2)cc1	39	nt	nt	nt	26*	23*	-6
c1ccc2[nH]c(N3CCOCC3)nc2c1	-13	-7	3	1.1	4	nt	nt
CC1(C(=O)O)CCCN(C(=O)c2cccnc2Oc2ccccc2)C1 (stereo unspecified)	-5	nt	nt	nt	nt	nt	nt
O=C(C(c1ccccc1)c1ccccc1)N1CCOCC1	-24	2	2	1	47*	-4	-7
O=C(Nc1ccccc1N1CCOCC1)c1cnccn1	-2	-6	8	1.1	5	nt	nt
O=[N+]([O-])c1cccnc1N/N=C/c1ccccc1O	51*	0	20	1	22*	14	-1
O=C(Cc1coc2cc3c(cc12)CCC3)OCC(=O)N1CCCC1=O	-3	-3	11	1	27*	12	-19
CCOC(=O)c1c(C)nc(C)c(C(=O)OCC)c1-c1ccccc1	-17	-4	nt	1	-1	nt	nt
CCOC(=O)c1ccc(N/C=C2/CCCC(C)C2=O)cc1 (stereo unspecified)	1	8	2	0.9	12	nt	nt
Cc1cc(/C=C(\C#N)C(=O)N2CCOCC2)c(C)n1C1CCCC1	39	nt	28	nt	37*	52*	48*
COc1ccc(C(=O)/C=C/Nc2ccccn2)c(OC)c1	9	nt	15	nt	4	nt	nt
SMILES	C8 TRAIL sens	FLuc inh counter	PPC-1+TRAIL kill	FLuc act counter	HSP90 inh	HSP90 inh confirm	FLuc counter
O=c1c2c([nH]c3ccccc13)CCC2	-25	nt	nt	nt	20*	-6	-7
O=C(Nc1ccc(C(=O)NCCCN2CCN(c3ccc(F)cc3)CC2)cc1)C1=CSCCO1	11	nt	nt	nt	30*	-3	-6
CCOc1cccc(CN(C)CC2CCCN(CCc3ccc(Cl)cc3)C2)c1O (stereo unspecified)	-1	nt	nt	nt	-4	nt	nt
Cc1cc2nc(-c3cccc(Br)c3)c(Cc3ccccc3)n2c(C)c1Br	5	nt	nt	nt	nt	nt	nt
O=C(O)/C=C/C(=O)Nc1ccc(Cc2ccc(NC(=O)/C=C/C(=O)O)cc2)cc1	-3	nt	23	nt	0	nt	nt
CC(=O)Nc1ccc(CN(C)c2c(C)nc3ccc(C(=O)N4CCN(C(C)=O)CC4)cn23)cc1	-3	nt	nt	nt	nt	nt	nt
CCOC(=O)Cc1csc(NC(=S)NC(=O)c2ccc([N+](=O)[O-])cc2)n1	25	43	34	0.6	1	nt	nt
C=CCn1c(C)cc(C(=O)COC(=O)c2ccc3c(c2)NC(=O)CS3)c1C	6	11	3	0.9	1	nt	nt
Cc1nnc(SCc2ccc(F)cc2)s1	11	1	10	1	0	nt	nt
Cc1cccc(C)c1OCC(=O)Nc1ncn[nH]1	-2	-5	12	1	1	nt	nt
CCc1ccc(/C=C2\SC(=S)N(CCCC(=O)Nc3ccccn3)C2=O)cc1	63*	1	7	1	28*	32*	-16
COc1ccc(C(CC(=O)O)NC(C)=O)cc1OC (stereo unspecified)	9	0	6	1	18*	4	-8
COc1ccc(-n2nc(C(=O)O)cc2-c2ccccc2)cc1	5	nt	nt	nt	-1	nt	nt
C#CCOCCOCCOCCNc1nc(N2CCN(C(=O)[C@H](Cc3ccc(O)cc3)n3cc([C@@H](N)C(C)CC)nn3)CC2)nc(N2CCN(C(=O)[C@H](CCCCN)n3cc([C@@H](N)CO)nn3)CC2)n1 (stereo partly specified)	-15	-7	6	1.1	21*	-2	-5
O=C(Oc1ccc2ccccc2c1)C1CCC1	-4	nt	nt	nt	37*	-3	-16
O=C(/C=C/c1ccccc1Br)c1ccc2c(c1)OCO2	-18	nt	nt	nt	0	nt	nt
COc1ccc(Cl)cc1C(=O)Nc1cccnc1Cl	4	nt	nt	nt	1	nt	nt
COCCn1c(C)cc(C(=O)CSc2nc3ccccc3s2)c1C	25	46	36	0.5	28*	67*	68*
Cc1ccc(NC(C)C(=O)N/N=C/c2ccc([N+](=O)[O-])s2)cc1 (stereo unspecified)	12	-3	-11	1	35*	-1	-7
Cc1nc(N)sc1-c1csc(NCc2ccccc2)n1	-13	-2	15	1	56*	6	-5
Cc1ccc(-c2cnc3ccccc3n2)cc1C	9	nt	nt	nt	29*	64*	58*
CCOC(=O)c1c(/N=C/N(C)C)sc(/C=N/Nc2ccccc2)c1-c1ccc(Cl)cc1	-4	-1	16	1	-1	nt	nt
C/C(=N\Nc1ccc(C(=O)O)cc1)c1ccc(Br)cc1	5	nt	8	nt	46*	78*	67*
C[n+]1c(-c2ccccc2)cc2c(=Cc3ccc([N+](=O)[O-])cc3)c3ccccc3n21	23	nt	nt	nt	nt	nt	nt
